Experimental data taken from ChEMBL document CHEMBL4513216, “Probing the Open Global Health Chemical Diversity Library for Multistage-Active Starting Points for Next-Generation Antimalarials” (ACS Infect Dis, 2020).

test: Toxicity liver stage against HepG2, at 10uM; assay type: cell-based; design: test concentration 10 uM, cell line HepG2-A16-CD81EGFP; details: human, HepG2-A16-CD81EGFP cells; read-out: INHIBITION
Procedure, shortened: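 Uninfected HepG2-A16-CD81EGFP cells, 3 × 10^3 per well, 1536-well, plated on prespotted compound at 10 μM final, parasite-free screening media added to match infected plates; puromycin 10 μM positive, DMSO 0.5% negative; run in parallel with 48 h PbLuc assay at 37 °C, 5% CO2; viability by CellTiter-Glo luminescence, normalized to controls.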

Row | SMILES | cytotoxicity at 10 µM
1 | CC(=O)N1CC(=O)N(c2cnn(C)c2)CC12CCN(Cc1nccs1)C2 (stereo unspecified) | 6.03%
2 | COc1ccc(OCc2nc(C(=O)NCCN3CCOCC3)co2)cc1 | 1.87%
3 | CC(C)(C)C(Cn1ccnc1)NC(=O)NCc1ccco1 (stereo unspecified) | -1.85%
4 | CNC(=O)c1ccc(CN2CCN(C3=NCC(C)(C)S3)CC2)cc1 | 14.3%
5 | O=C1O[C@@H]2CN(Cc3cccc(O)c3)C[C@@H]2N1CCCN1CCOCC1 | 0.476%
6 | COC(=O)CNC(=O)c1cn(Cc2ccccc2F)nn1 | 4.98%
7 | Cc1n[nH]cc1CNC(C)c1cccc(N2CCCC2=O)c1 (stereo unspecified) | 6.05%
8 | CCN(CC)S(=O)(=O)NCc1ccc(-c2ccc(C(N)=O)c(C)n2)cc1 | 2.77%
9 | Cc1ccc(C(=O)N2CC[C@@H]3CN(C4CCOCC4)CCO[C@@H]3C2)o1 | -121%
10 | CC(C)(C)C(=O)NCC(=O)NCCc1nc(C(F)(F)F)cs1 | 6.16%
11 | CC(=O)c1cc(CN2C[C@@H]3CC[C@H]2CN(S(C)(=O)=O)C3)cs1 | 8.35%
12 | CCN(c1ccc(C(=O)N2CCCCC2)cc1)S(=O)(=O)CC | 1.85%
13 | CC(=O)NCCC(Cc1ccccc1)c1ccco1 (stereo unspecified) | -1.24%
14 | Cc1ccc(CNCc2nnc3n2CC(C(F)(F)F)CC3)o1 (stereo unspecified) | 9.87%
15 | CC(C)(C(=O)N1CCC(C(N)=O)C1)c1ccccc1F (stereo unspecified) | 4.68%
16 | O=C(Cc1cccs1)N1CCc2nnc(COc3cncnc3)n2CC1 | 8.61%
17 | CCN(CC1CCOC1)C(=O)Nc1ccc(N2CCCCC2)nc1 (stereo unspecified) | -6.45%
18 | Cc1ccc(NC(=O)CNc2cccc(C(N)=O)c2C)c(C)c1 | 17.6%
19 | Cc1cc(NC(=O)N(CCO)Cc2ccsc2)no1 | -5.57%
20 | CCN1CCC(CNC(=O)C(c2ccccc2F)N(C)C)(N(C)C)CC1 (stereo unspecified) | -1.7%
21 | CC(C)(C)c1csc(C2CCCCN2C(=O)CCn2cncn2)n1 (stereo unspecified) | -4.34%

Row | SMILES | cytotoxicity at 10 µM
22 | Cc1nc(CC(=O)N2CCN(C)CC2c2ccccc2)cs1 (stereo unspecified) | 3.49%
23 | N#Cc1cccnc1NCCNC(=O)N1CCCC(C(F)(F)F)C1 (stereo unspecified) | -3.76%
24 | CCN(CC)C(=O)CSc1nc2cc(C)nc-2c(O)n1CC | 6.58%
25 | Cc1nn(C)c2cnn(CC(=O)NCc3ccccc3F)c12 | 7.8%
26 | CC(C)CN(Cc1ccsc1)C(=O)CCCn1cncn1 | -47.9%
27 | CCC1COC2(CCN(C(=O)c3ccco3)CC2)C1 (stereo unspecified) | -65.4%
28 | Cn1cnc(S(=O)(=O)N2CCOCC2)c1Cl | 5.9%
29 | Cn1cc(CCC(=O)NS(=O)(=O)N2CCCc3ccccc32)cn1 | 14.6%
30 | Cc1ccc(C(=O)N2CCCC(CNS(C)(=O)=O)C2)o1 (stereo unspecified) | -16%
31 | O=C(CCO)N1C[C@@H]2CC[C@H]1CN(C1Cc3ccccc3C1)C2 | -0.608%
32 | O=C1COC2(CCN(c3ncccn3)CC2)CN1Cc1ccccn1 | 2.4%
33 | O=C(NC1CC1)[C@H]1C[C@H]2OCC[C@H]2N(Cc2cccc3ccccc23)C1 | 2.64%
34 | Cc1ccc2c(c1)SCC(=O)N2CC(=O)N1CCC[C@H]1c1nc(C)no1 | 7.95%
35 | O=C(COCC1CCCCO1)N1CCN(Cc2ccccc2F)C(=O)C1 (stereo unspecified) | 3.15%
36 | CN1CC[C@]2(CN(S(C)(=O)=O)C[C@H]2c2ccccc2)C1=O | -120%
37 | O=C1CO[C@H]2CN(Cc3c[nH]c4ccccc34)C[C@H]2N1 | 1.61%
38 | Cc1ccccc1NC(=O)NCCn1nc(C(F)(F)F)n(C)c1=O | -1.68%
39 | Cc1ccc(-c2cc(C(=O)NCCCc3csc(N)n3)[nH]n2)o1 | 79.5%
40 | Cc1nc2c(c(=O)[nH]1)CN(C(=O)CCC1CCCN(C)C1)C2 (stereo unspecified) | -7.76%
41 | Cc1nsc(NC(=O)NC2CCOCC2)n1 | -10.1%
42 | CN(Cc1nc(C2CC2)no1)C(=O)c1cccc(CC2CCNCC2)c1 | 2.74%

Row | SMILES | cytotoxicity at 10 µM
43 | Cc1cc(C[S+]([O-])Cc2ccccc2F)on1 (stereo unspecified) | -8.37%
44 | Cn1cc([C@@H]2CN(S(=O)(=O)c3cccs3)C[C@H]2N)c2ccncc21 | 1.44%
45 | O=C(NCc1ccncc1)N1CC(Cc2ccccc2F)C1 | -8.85%
46 | COCC(c1cccc(C(F)(F)F)c1)N(C)C(=O)c1cccnc1 (stereo unspecified) | -5.28%
47 | O=C1NC(c2ccccc2)=N[C@@]12CC[C@@H]1CN(Cc3ccncc3)C[C@@H]12 | 11.9%
48 | Cc1ccn(CCC(=O)NCc2ccco2)n1 | 5.94%
49 | Cc1ccc(C(=O)N(Cc2ccc(F)cc2)C2CC2)c(=O)[nH]1 | -1.4%
50 | NC(=O)CNC(c1ccccc1)c1ccc(OC(F)F)cc1 (stereo unspecified) | 58.2%
51 | O=C(Cc1csc(-c2ccco2)n1)N1CCN(c2nccs2)CC1 | -9.26%
52 | CCNC(=O)C(C)(C)NC(=O)NCc1cccc(Br)c1 | 8.44%
53 | COc1ncc(CN(CCCN2CCOCC2)Cc2ccc(C)o2)cn1 | -33%
54 | CCN(C(=O)CNc1cc(C)c(F)cc1C(N)=O)C1CC1 | 2.14%
55 | Cc1cc(CN(C)C(=O)C2CCS(=O)(=O)C2)no1 (stereo unspecified) | 0.746%
56 | CCCC1CN(CC(C)C)C(=O)c2cccnc2O1 (stereo unspecified) | 3.04%
57 | CC(C)N(C)Cc1cnc2n1CCN(C(=O)Cc1ccccn1)C2 | -0.405%
58 | CCOCC1COCCC12CCN(C(=O)C1=CCCC1)CC2 (stereo unspecified) | -2.35%
59 | Cn1nc(C(=O)N2CCCC2)c2c1CN(CC1CCOCC1)C2 | -2.51%
60 | NC(=O)N1CCCC(C(=O)NCCOc2ccc(F)cc2F)C1 (stereo unspecified) | 3.26%
61 | O=C(C1CCN(c2snc3ccccc23)CC1)N1CCCCCC1 | 11.7%
62 | Fc1ccccc1OCCc1cc(C2CNCCO2)n[nH]1 (stereo unspecified) | -2.16%
63 | CN(C)CCO[C@H]1CN(Cc2cccc(C#N)c2)[C@@H]2COC[C@H]12 | -12.7%

Row | SMILES | cytotoxicity at 10 µM
64 | Cc1nc(CN2CCCC(NCCOCC(F)(F)F)C2)no1 (stereo unspecified) | -11.1%
65 | COCC(O)CN(C)c1ccnc2cc(Br)ccc12 (stereo unspecified) | 5.02%
66 | Cc1ccc(N2CCC3(CCN(Cc4nccs4)CC3)CC2)nn1 | 10.6%
67 | O=C1NCC2(CCCN(C(=O)c3ccc4c(c3)CCO4)C2)O1 (stereo unspecified) | 2.32%
68 | Cc1cnn(CC(C)NCc2cc(=O)n3cc(C)ccc3n2)c1 (stereo unspecified) | 3.89%
69 | Cn1cc(-c2nc(CN3CCN(c4nccs4)CC3)cs2)cn1 | -7.45%
70 | Cc1cnn(CC2CCCN2C(=O)Cc2c(C)nc(C)[nH]c2=O)c1 (stereo unspecified) | -3.63%
71 | CC(=O)N1CCN([C@@H]2CC[C@@H](NC(=O)c3cc(C)cs3)[C@H]2O)CC1 | 6.02%
72 | O=C(O)C1(Cc2ccc(-c3cccs3)cc2)CCNC1 (stereo unspecified) | -0.74%
73 | CCOC(=O)C1CN(CC2CC2)Cc2ncn(CC)c21 (stereo unspecified) | 12.2%
74 | O=C(COCCOc1ccccc1)Nc1ccnn1CC1CCOC1 (stereo unspecified) | 1.88%
75 | CCCNc1c(NC(=O)NCCCOC)c(=O)oc2ccccc12 | -4.52%
76 | COc1ccc(CN2C[C@H]3CC[C@@H](C2)N(S(=O)(=O)C2CC2)C3)cc1 | -1.12%
77 | CC(C)S(=O)(=O)C(C)C(=O)Nc1ccc2oc(C3CC3)nc2c1 (stereo unspecified) | 1.77%
78 | COc1ccc(C(=O)N(c2ccc(OC)c(F)c2)C(C)C)cn1 | -1.94%
79 | CN1CCN(c2nccc(-c3cncnc3C3CCCCC3)n2)CC1 | -4.33%
80 | O=S(=O)(CC1CCCN1S(=O)(=O)c1cccnc1)c1ccccc1 (stereo unspecified) | -4.31%
81 | Cc1c(Br)cccc1C(=O)NCCC1CCCNC1 (stereo unspecified) | -11.7%
